From PubChem BioAssay
FAS-TE inh = FAS thioesterase domain inhibitors, primary screen, biochemical, fluorescence intensity, uHTS; actives 0.67% (n = 360,000); recombinant FAS-TE, OMFH fluorogenic substrate, fluorescence endpoint; AID 602261, 2012; Fatty acid synthase (Homo sapiens), P49327; inhibition, % at 15 µM;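 active means compounds whose normalised, plate-corrected inhibition of enzyme fluorescence in the single-dose primary screen is 50% or more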;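 further: 0% = DMSO with enzyme and 100% = substrate without enzyme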
iPSC survival up = enhancers of single-cell hiPSC survival, primary screen, ATPlite luminescence; 100% = ROCK inhibitor wells, 0% = DMSO; survival enhancement, % at 20 µM; actives 0.044% (n = 360,000); AID 602274, 2012; in the data active means survival enhancement above about 18%;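 further: cells exposed to compounds for 16 hours before the ATP read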
SENP1 FRET inh = human SENP1 catalytic domain inhibitors, primary screen, biochemical, FRET, uHTS | Sentrin-specific protease 1 (Homo sapiens), Q9P0U3 | recombinant SENP1 catalytic domain, CyPet-SUMO1-YPet FRET cleavage | inhibition, % at 10 µM | AID 624204, 2012 | actives 0.21% (n = 360,000);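 active means inhibition at least 30% at 10 µM, raw YFP signal under a set limit, fluorescence ratio 0.5 to 1.5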;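 further: 0% = enzyme with DMSO and 100% = no enzyme wells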
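Material – human SENP1 catalytic domain · Input – SENP1 enzyme, 20 pM final · Compound dosing – single concentration of 10 µM compound, 0.5% DMSO final · Timing – enzyme reaction for 50 min at room temperature, dark · Measured by – FRET fluorescence in CFP and YFP emission channels · Control set – no-enzyme wells low, DMSO-plus-enzyme wells high control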
ABCB6 inh 2 = ABCB6 transporter inhibitors, primary screen, K562-ABCB6 cells, flow cytometry, MLPCN library | K562-ABCB6 porphyrin accumulation, 1 h; active compounds read low | fluorescence ratio to DMSO, % at 10 µM | ATP-binding cassette sub-family B member 6 (Homo sapiens), Q9NP58 | actives 0.19% (n = 360,000) | AID 602162, 2011;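 active means fluorescence ratio to DMSO below 75%, the collection mean minus 3 SD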;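 further: signal is porphyrin accumulated inside mitochondria; 100% equals median channel fluorescence of DMSO control wells; lower ratio means ABCB6 inhibition with less porphyrin fluorescence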
FAS-TE conf = FAS thioesterase domain inhibitors, confirmation, biochemical, fluorescence intensity, single concentration | shares compounds with FAS-TE inh | recombinant FAS-TE, OMFH fluorogenic substrate | inhibition, % at 15 µM | actives 45% (n = 2,300) | AID 624325, 2012;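 active means compounds inhibiting the enzyme by at least 50% at 15 µM in any one of the replicates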;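 further: 0% = enzyme with DMSO only and 100% = wells lacking enzyme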
Active calls of the source: *; nt = no result given. Most compounds without a hit are left out; they make up all but 1.1% or so of the library.

SMILES	FAS-TE inh	iPSC survival up	SENP1 FRET inh	ABCB6 inh 2	FAS-TE conf
COc1ccc2nc3ccccc3nc2c1NC(=O)c1ccc(Cl)cc1	-24	1	79	108	nt
O=C(NCc1ccccc1Br)c1ccncc1	-5	0	-1	97	nt
O=C(O)c1ccc(N/N=C/c2ccc(-c3ccc(Cl)cc3Cl)o2)cc1	75*	0	-32	99	78*
O=C1OCCN1C(=O)[C@H]1[C@H](c2ccc(F)cc2)C(c2cccc(Cl)c2)=NN1c1ccc(Br)cc1	73*	0	-22	101	21
COc1cc(C(=O)NC(C)CCn2cccn2)ccc1OC1CCN(C(C)=O)CC1 (stereo not drawn)	-7	0	-1	92	nt
c1ccc(-c2ccncn2)cc1	-6	-1	0	101	nt
COc1ccccc1N1CCN(c2ccc3c(c2)S(=O)(=O)c2cccc(C(=O)NCc4ccc(F)cc4)c2C3=O)CC1	51*	0	11	98	23
Cc1cccn2c(=O)c3cc(S(=O)(=O)c4ccc(Br)cc4)c(=N)n(C4CCCCC4)c3nc12	51*	0	-28	91	7
Cc1cccn2c(=O)c(/C=C(\C#N)S(=O)(=O)c3ccccc3)c(N3CCN(C)CC3)nc12	7	0	-18	106	nt
Cc1cc2nc(-c3ccc(Cl)cc3)c(Cc3ccsc3)n2c(C)c1Br	14	-1	12	130	nt
C=CCN1c2ccccc2[C@]23C[C@@H](C(=O)OC)N(C(=O)NCCC)C2=NC(C(=O)OC)=C(C(=O)OC)[C@H]13	79*	-1	1	100	31
COc1ccc(Cl)cc1Nc1nc(Cl)nc(NCCO)n1	-4	1	2	96	nt
O=C1CCCN1CCCNc1nc2c(S(=O)(=O)c3ccc(Br)cc3)nnn2c2ccccc12	57*	0	1	94	29
CN(C(=O)c1ccc(=O)n(Cc2ccc(Cl)cc2)c1)c1ccccc1	0	-1	1	101	nt
O=C(CNC(=O)c1ccccc1)N/N=C/c1cc(Br)ccc1O	54*	1	-97	100	44*
COc1ccc(N2CCN(C(=O)CSc3ccc([N+](=O)[O-])cc3)CC2)cc1	60*	1	2	104	33*
Cc1ccc(S(=O)(=O)Oc2ccc(/C=C(/NC(=O)c3ccccc3)C(=O)Nc3ccccc3)cc2)cc1	55*	1	2	113	18
Cc1nc2ccc(NS(=O)(=O)c3ccc(C)c(C)c3)cc2s1	8	-3	3	143	nt
COc1ccc(CCNC(=O)CC(c2ccccc2)c2cc(C)ccc2O)cc1OC (stereo not drawn)	0	0	3	96	nt
O=C(CN1CCN(c2ncc(C(F)(F)F)cc2Cl)CC1)NCCNc1ncc(C(F)(F)F)cc1Cl	62*	-2	0	93	28
Cc1nc2ncnn2c(N2CCN(C(c3ccccc3)c3ccccc3)CC2)c1C	17	-2	3	100	nt
Cn1cnc([N+](=O)[O-])c1Oc1cccc2ccccc12	-1	-3	-1	101	nt
CC(=O)NNc1nc(-c2ccccc2)cs1	70*	0	2	103	55*
CC(C)(C)NC(=O)/C(=C\C=C\c1ccccc1)NC(=O)c1ccc([N+](=O)[O-])cc1	78*	4	1	103	89*
O=C(NC1CCCCC1)c1cc([N+](=O)[O-])ccc1N1CCCC1	46	0	3	102	nt
Cc1ccc(N(CC(=O)N/N=C/c2ccc(OC3CSC3)cc2)S(=O)(=O)c2ccccc2)cc1	42	0	2	106	nt
C[C@H]1CN([C@@H](C)CO)C(=O)CCCn2nncc2CO[C@@H]1CN(C)S(=O)(=O)c1cccc(F)c1	-5	0	2	102	nt
CC(C)c1ccc(S(=O)(=O)c2nnn3c2nc(NCC2CCCO2)c2ccccc23)cc1 (stereo not drawn)	74*	0	2	99	80*
